Usually pEC50 stands for the EC50 on a negative log10 scale, so that one unit is a factor of ten.

Each structure is given as a SMILES string. pEC50: −log10 of the molar value. In brackets after ≈: the same amount, converted by molar mass. Activity calls are given as the source filed them. No cut-off for these calls is given here.

The values that follow come from ChEMBL document CHEMBL4017520, “Discovery, Structure-Activity Relationship, and Antiparkinsonian Effect of a Potent and Brain-Penetrant Chemical Series of Positive Allosteric Modulators of Metabotropic Glutamate Receptor 4” (J Med Chem, 2017).

Data set [1] is described as follows: Thermodynamic solubility of the compound in water. The format is physicochemical. As to conditions: read-out: Therm_solubility. The procedure, abridged: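 Thermodynamic solubility measured in milli-Q water.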
A short description of data set [2]: Drug uptake in Sprague-Dawley rat brain at 10 mg/kg, po after 30 mins post dose administered as single dose by LC-MS/MS analysis. As to conditions: read-out: Drug uptake. It counts as ADME, organism-based. The essentials: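 Rats given a single oral dose of 10 mg/kg. The first plasma sample was taken at 15 min, and sampling continued to 24 h postdose. Brain was sampled at 30 min. Values are the mean (±SEM) of 3 rats.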

Data set [3] in a line: Drug uptake in Sprague-Dawley rat brain at 10 mg/kg, po after 60 mins post dose administered as single dose by LC-MS/MS analysis. The format is ADME, organism-based. As to conditions: read-out: Drug uptake. The essentials: (§1)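 Rats given a single oral dose of 10 mg/kg. Brain concentrations were measured at 30, 60 and 90 min postdose, and brain AUC0–inf was determined. Values are the mean of three rats. Lower limit of quantification was 1 ng/mL.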

In data set [4] the target is Metabotropic glutamate receptor 4 (Homo sapiens, UniProt Q14833). Description: Positive allosteric modulation of recombinant human mGlu4 receptor expressed in HEK293 cells co-expressing Gi/Gq assessed as increase in glutamate-induced calcium flux preincubated for 10 mins followed by glutamate addition measured for 3 mins by Fluo4-AM dye based fluorescence assay. The format is functional, cell-based. As to conditions: for pEC50: read-out: EC50; for EC50: hek293.

A short description of data set [5]: Drug uptake in Sprague-Dawley rat brain at 10 mg/kg, po after 90 mins post dose administered as single dose by LC-MS/MS analysis. It counts as ADME, organism-based. As to conditions: read-out: Drug uptake. The essentials:
as §1

Data set [6] addresses Metabotropic glutamate receptor 1 (Homo sapiens) (UniProt Q13255). Description: Negative allosteric modulation of human mGlu1 receptor expressed in HEK293 cells co-expressing Gi/Gq assessed as reduction in EC20/EC80 glutamate-induced intracellular calcium level preincubated for 10 mins followed by glutamate addition measured for 3 mins by Fluo4-AM dye based fluorescence assay. The format is functional, cell-based. The essentials: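 HEK-293 cells transiently expressing human mGluR1 with a Gα15, Gqi9 or GqTOP G protein for calcium read-out; Fluo4-AM loaded. Compound added 10 min, then EC80 glutamate, fluorescence recorded 3 min; concentration–response over 20 concentrations, duplicate, three independent experiments.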
(Calcium assays in cells follow changes in intracellular calcium, usually with a dye or a luminescent sensor.)

Chain of Metabotropic glutamate receptor 4 (Q14833 whole entry): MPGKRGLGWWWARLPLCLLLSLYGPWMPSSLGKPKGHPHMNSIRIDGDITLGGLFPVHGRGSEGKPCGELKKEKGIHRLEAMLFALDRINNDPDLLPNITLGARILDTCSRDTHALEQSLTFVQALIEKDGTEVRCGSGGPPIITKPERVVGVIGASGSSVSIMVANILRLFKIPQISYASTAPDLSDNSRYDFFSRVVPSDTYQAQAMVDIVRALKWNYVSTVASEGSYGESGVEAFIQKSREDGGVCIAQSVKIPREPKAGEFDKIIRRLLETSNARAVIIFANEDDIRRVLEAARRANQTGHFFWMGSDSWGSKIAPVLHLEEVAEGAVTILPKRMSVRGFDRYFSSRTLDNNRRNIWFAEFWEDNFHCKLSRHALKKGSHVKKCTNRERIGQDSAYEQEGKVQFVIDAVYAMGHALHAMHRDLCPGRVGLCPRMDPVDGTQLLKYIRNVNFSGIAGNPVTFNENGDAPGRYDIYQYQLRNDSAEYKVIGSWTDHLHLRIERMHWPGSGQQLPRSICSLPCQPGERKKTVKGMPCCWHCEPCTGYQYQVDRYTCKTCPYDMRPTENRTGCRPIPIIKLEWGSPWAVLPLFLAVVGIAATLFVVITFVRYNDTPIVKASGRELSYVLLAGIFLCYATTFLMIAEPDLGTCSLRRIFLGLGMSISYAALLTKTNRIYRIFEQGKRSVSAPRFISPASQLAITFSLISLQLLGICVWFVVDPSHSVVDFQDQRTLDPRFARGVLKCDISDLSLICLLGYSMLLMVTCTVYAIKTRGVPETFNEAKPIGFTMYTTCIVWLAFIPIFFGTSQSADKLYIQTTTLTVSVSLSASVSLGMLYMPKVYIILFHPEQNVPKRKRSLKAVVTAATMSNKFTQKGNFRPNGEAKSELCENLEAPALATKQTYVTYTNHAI
Chain of Metabotropic glutamate receptor 1 (Homo sapiens) (Q13255 19-1194 limits assumed): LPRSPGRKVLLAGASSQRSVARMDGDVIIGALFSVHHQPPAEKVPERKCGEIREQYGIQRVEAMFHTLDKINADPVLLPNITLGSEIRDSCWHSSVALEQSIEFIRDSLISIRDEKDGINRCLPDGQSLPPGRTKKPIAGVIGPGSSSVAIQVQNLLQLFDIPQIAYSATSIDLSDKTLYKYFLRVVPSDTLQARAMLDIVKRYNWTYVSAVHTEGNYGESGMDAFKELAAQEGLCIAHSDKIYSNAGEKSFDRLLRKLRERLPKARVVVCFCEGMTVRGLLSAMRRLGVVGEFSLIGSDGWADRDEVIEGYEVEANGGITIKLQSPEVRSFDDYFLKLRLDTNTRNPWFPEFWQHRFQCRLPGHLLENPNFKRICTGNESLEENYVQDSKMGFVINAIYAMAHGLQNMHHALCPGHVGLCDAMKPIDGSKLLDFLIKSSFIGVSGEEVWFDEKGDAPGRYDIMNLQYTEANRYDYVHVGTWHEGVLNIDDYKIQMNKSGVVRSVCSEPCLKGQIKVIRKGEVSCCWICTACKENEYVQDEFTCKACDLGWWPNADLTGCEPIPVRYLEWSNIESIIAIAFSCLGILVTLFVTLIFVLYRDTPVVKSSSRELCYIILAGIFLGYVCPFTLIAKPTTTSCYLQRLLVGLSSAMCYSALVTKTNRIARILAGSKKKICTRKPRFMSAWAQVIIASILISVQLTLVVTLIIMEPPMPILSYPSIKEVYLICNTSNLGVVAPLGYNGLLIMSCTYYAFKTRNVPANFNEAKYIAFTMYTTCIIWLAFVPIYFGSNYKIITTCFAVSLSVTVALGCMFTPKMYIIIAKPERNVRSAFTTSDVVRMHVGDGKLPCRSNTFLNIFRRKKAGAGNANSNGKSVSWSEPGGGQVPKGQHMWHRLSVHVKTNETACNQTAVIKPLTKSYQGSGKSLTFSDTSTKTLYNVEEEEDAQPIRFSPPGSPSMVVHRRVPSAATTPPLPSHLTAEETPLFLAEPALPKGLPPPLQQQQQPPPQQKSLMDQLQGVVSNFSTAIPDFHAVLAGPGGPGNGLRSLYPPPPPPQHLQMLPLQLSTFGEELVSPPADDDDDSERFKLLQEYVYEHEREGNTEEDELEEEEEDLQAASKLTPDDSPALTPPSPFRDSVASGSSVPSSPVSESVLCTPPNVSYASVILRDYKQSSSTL

For the molecule `Cl.O/N=c1\cc(-c2cc3cccn3cn2)oc2ccc(OCCN3CCOCC3)cc12`, the solubility thermodynamic in data set [1] amounted to 10600 µM.
For the molecule `CC(=O)N1CCC(COc2ccc3oc(-c4cc5sccc5cn4)c/c(=N\O)c3c2)CC1`, the concentration at 0.5 h in data set [2] came out at 10.7 ng/g. For the same molecule, the concentration at 1 h in data set [3] amounted to 6.5 ng/g. Further, the pEC50 in data set [4] is 8.22.
Take `CN1CCN(CCOc2ccc3oc(-c4cc5ccccc5cn4)c/c(=N\O)c3c2)CC1`: the pEC50 in data set [4] is 5.01.
Regarding `O/N=c1\cc(-c2cc3ccccc3cn2)oc2cc(CCc3ccccc3)ccc12`, the pEC50 in data set [4] is 5.76.
Consider `O/N=c1\cc(-c2cc3sccc3cn2)oc2ccc(OC3CN(c4cccnc4)C3)cc12`, for which the concentration at 0.5 h in data set [2] is 33.4 ng/g. In addition, the concentration at 1 h in data set [3] was 26.7 ng/g. In data set [4], the pEC50 was 8.40.
Take `O/N=c1\cc(/C=C/c2ccccc2)oc2ccccc12`: the pEC50 in data set [4] was 4.85.
For the molecule `O/N=c1\cc(-c2cc3cc[nH]c3cn2)oc2ccccc12`, in data set [4], the pEC50 was 7.30.
Turning to `O/N=c1\cc(-c2cc3cccn3cn2)oc2ccccc12`, the pEC50 in data set [4] was 6.96. In addition, the solubility thermodynamic in data set [1] came to 0.2 µM (≈ 0.0555 µg/mL).
With `O/N=c1\cc(-c2cc3cccn3cn2)oc2ccc(OCCCc3cccnc3)cc12`, the concentration at 0.5 h in data set [2] was determined as 3.4 ng/g. For the same molecule, in data set [3], the concentration at 1 h was found to be 2.3 ng/g. The pEC50 in data set [4] is 7.30.
Take `Cc1ccc2oc(-c3cc4ccccc4cn3)c/c(=N\O)c2c1`: in data set [4], the pEC50 was 6.01.
Regarding `O/N=c1\cc(-c2cc3sccc3cn2)oc2ccc(CCCN3CCC(F)(F)C3)cc12`, the concentration at 0.5 h in data set [2] stood at 275 ng/g. Further, the concentration at 1 h in data set [3] was found to be 197 ng/g. Also, the concentration at 1.5 h in data set [5] was 137 ng/g. Also, in data set [4], the pEC50 was 7.60.
As to `O/N=c1\cc(-c2cc3cccn3cn2)oc2ccc(OCCN3CCCC3)cc12`, the pEC50 in data set [4] was 5.63.
Take `CN(C)C(=O)N1CC(Oc2ccc3oc(-c4cc5cccn5cn4)c/c(=N\O)c3c2)C1`: in data set [2], the concentration at 0.5 h turned out to be 25.5 ng/g. Further, in data set [3], the concentration at 1 h came to 8.8 ng/g. The pEC50 in data set [4] was 7.46.
As to `COCCOc1ccc2oc(-c3cc4ccccc4cn3)c/c(=N\O)c2c1`, the pEC50 in data set [4] is 6.12.
Same read-out and setting: next, `O/N=c1\cc(-c2cc3ccccc3cn2)oc2ccc(OC(F)(F)F)cc12`: 5.79.
For `CON=c1cc(-c2cc3ccccc3cn2)oc2ccccc12`, the EC50 entry in data set [4] is listed as “Not Active”.
`O/N=c1\cc(-c2cc3ccccc3[nH]2)oc2ccccc12`: the pEC50 in data set [4] was less than 4.52.
Turning to `O/N=c1\cc(-c2cc3sccc3cn2)oc2ccc(NC3CCN(c4ccncn4)CC3)cc12`, the concentration at 1 h in data set [3] was less than 1 ng/g. The pEC50 in data set [4] was 7.28.
As to `O/N=c1\cc(-c2cc3sccc3cn2)oc2ccc(O[C@@H]3CCN(c4ccncn4)C3)cc12`, the concentration at 0.5 h in data set [2] is 20 ng/g. For the same molecule, in data set [3], the concentration at 1 h came out at 9.5 ng/g. Moreover, in data set [4], the pEC50 was 7.77.
For `COc1ccc2oc(-c3cc4ccccc4cn3)c/c(=N\O)c2c1`, the pEC50 in data set [4] is 5.86.
On the same count and under the same terms, to `O/N=c1\cc(-c2cc3sccc3cn2)oc2ccccc12` belongs 6.70.
Take `Cc1c(-c2cc3ccccc3cn2)oc2ccccc2/c1=N/O`: the EC50 result in data set [4] is given as “Not Active”.
On the same count and under the same terms, to `O=c1cc(-c2cc3ccccc3cn2)oc2ccccc12` belongs “Not Active”.
`Cn1ccc2cc(-c3c/c(=N\O)c4ccccc4o3)ncc21`: the pEC50 in data set [4] was 6.07.
For the molecule `O=C(Nc1ccccc1)[C@]12C[C@H]1/C(=N\O)c1ccccc1O2`, the result in data set [6] was Active.
`O/N=c1\cc(-c2ccc3ccccc3n2)oc2ccccc12`: the EC50 result in data set [4] is recorded as “Not Active”.
Take `CN(C)C1CCN(CCOc2ccc3oc(-c4cc5cccn5cn4)c/c(=N\O)c3c2)CC1`: in data set [2], the concentration at 0.5 h amounted to 2.8 ng/g. Further, the concentration at 1 h in data set [3] came to 2.9 ng/g. The pEC50 in data set [4] is 6.78.
For the molecule `O/N=c1\cc(-c2cc3ccccc3cn2)oc2ccc(C(F)(F)F)cc12`, in data set [4], the pEC50 is 5.61.
In the case of `Cc1cc(CCCOc2ccc3oc(-c4cc5cccn5cn4)c/c(=N\O)c3c2)ccn1`, in data set [2], the concentration at 0.5 h stood at 77.3 ng/g. Moreover, the concentration at 1 h in data set [3] is 82.5 ng/g. Also, the pEC50 in data set [4] was 7.72.
Consider `O/N=c1\cc(-c2cc3ccccc3cn2)oc2ccc(C3CC3)cc12`, for which the pEC50 in data set [4] was 6.00.
As for `O/N=c1\cc(-c2cc3ccccc3cn2)oc2ccccc12`, in data set [4], the pEC50 was 6.51.
As to `O/N=c1\cc(-c2cc3ccccc3cn2)oc2ccc(Br)cc12`, in data set [4], the pEC50 was 6.16.
Take `O/N=c1\cc(-c2cnc3ccccc3n2)oc2ccccc12`: the EC50 entry in data set [4] is given as “Not Active”.
Turning to `O/N=c1\cc(-c2cc3ccccc3s2)oc2ccccc12`, the EC50 result in data set [4] was “Not Active”.
In the case of `O/N=c1\cc(-c2cc3sccc3cn2)oc2ccc(OCCN3CCOCC3)cc12`, in data set [2], the concentration at 0.5 h is 408 ng/g. In addition, in data set [3], the concentration at 1 h worked out at 521 ng/g. Further, in data set [5], the concentration at 1.5 h turned out to be 281 ng/g. Also, the pEC50 in data set [4] was 7.46.
As for `Cc1cc(C)n2cnc(-c3c/c(=N\O)c4ccccc4o3)cc12`, the EC50 result in data set [4] is listed as “Not Active”.
Turning to `O/N=c1\cc(-c2cc3sccc3cn2)oc2ccc(OCCN3CCC(F)(F)CC3)cc12`, the concentration at 0.5 h in data set [2] was determined as 239 ng/g. Moreover, the concentration at 1 h in data set [3] is 207 ng/g. Further, in data set [5], the concentration at 1.5 h was determined as 194 ng/g. Also, the pEC50 in data set [4] was 7.05.
`CN1CCN(CCCNc2ccc3oc(-c4cc5ccccc5cn4)c/c(=N\O)c3c2)CC1`: in data set [4], the pEC50 is 5.28.
Regarding `O/N=c1\cc(-c2ccc3ccccc3c2)oc2ccccc12`, the EC50 result in data set [4] is recorded as “Not Active”.
Turning to `O/N=c1\cc(-c2cc3ccsc3cn2)oc2ccccc12`, the pEC50 in data set [4] was 6.89.
Take `O/N=c1\cc(-c2cc3cccn3cn2)oc2ccc(OCCN3CCC(F)(F)CC3)cc12`: the pEC50 in data set [4] is 6.82.
Consider `O/N=c1\cc(-c2ccc3ncccc3c2)oc2ccccc12`, for which the pEC50 in data set [4] was 5.16.
For the molecule `CC(=O)N1CCC(Oc2ccc3oc(-c4cc5cccn5cn4)c/c(=N\O)c3c2)CC1`, in data set [2], the concentration at 0.5 h worked out at 24.1 ng/g. In addition, in data set [3], the concentration at 1 h was determined as 12.1 ng/g. In addition, the pEC50 in data set [4] was 8.00.
In the case of `O/N=c1\cc(-c2cc3ccccc3cn2)oc2c(Cl)cccc12`, in data set [4], the EC50 entry is “Not Active”.
Turning to `CC(=O)N1CC(Oc2ccc3oc(-c4cc5sccc5cn4)c/c(=N\O)c3c2)C1`, the concentration at 0.5 h in data set [2] was less than 1 ng/g. In data set [3], the concentration at 1 h was less than 1 ng/g. Also, in data set [4], the pEC50 was 7.28.
As for `Cc1ncccc1N1CCC(Cc2ccc3oc(-c4cc5sccc5cn4)c/c(=N\O)c3c2)CC1`, the concentration at 0.5 h in data set [2] stood at 7.4 ng/g. Also, the concentration at 1 h in data set [3] was less than 1 ng/g. In data set [4], the pEC50 is 8.40.
Regarding `O/N=c1\cc(-c2ccn3ccnc3c2)oc2ccccc12`, in data set [4], the EC50 entry is “Not Active”.
For the molecule `COCCOc1ccc2/c(=N/O)cc(-c3cc4ccccc4cn3)oc2c1`, the pEC50 in data set [4] was 5.52.
In the case of `CN1CCN(CCOc2ccc3oc(-c4cc5cccn5cn4)c/c(=N\O)c3c2)CC1`, the pEC50 in data set [4] was 5.77.
For the molecule `CN1CCCC12CCN(CCOc1ccc3oc(-c4cc5sccc5cn4)c/c(=N\O)c3c1)CC2`, in data set [2], the concentration at 0.5 h is less than 1 ng/g. In addition, the concentration at 1 h in data set [3] was less than 1 ng/g. In addition, the pEC50 in data set [4] was 7.22.
As for `O/N=c1\cc(-c2cc3ccccc3cn2)oc2cc(Br)ccc12`, the pEC50 in data set [4] is 5.76.
With `O/N=c1\cc(-c2cnc3ccccc3c2)oc2ccccc12`, the pEC50 in data set [4] is 5.40.
`O/N=c1\cc(-c2cc3sccc3cn2)oc2ccc(CCCN3CCC(F)(F)CC3)cc12`: in data set [2], the concentration at 0.5 h was found to be 157 ng/g. For the same molecule, the concentration at 1 h in data set [3] was 201 ng/g. Besides, the concentration at 1.5 h in data set [5] was 100 ng/g. Besides, in data set [4], the pEC50 was 6.97.
Take `O/N=c1\cc(-c2cc3ncccc3cn2)oc2ccccc12`: the pEC50 in data set [4] was 6.62.
Turning to `Cn1c(-c2c/c(=N\O)c3ccccc3o2)cc2ccccc21`, the EC50 entry in data set [4] is on record as “Not Active”.
Consider `O/N=c1\cc(-c2cc3ccccc3o2)oc2ccccc12`, for which the pEC50 in data set [4] was less than 4.52.
With `COCCOc1ccc2oc(-c3cc4cccn4cn3)c/c(=N\O)c2c1`, the pEC50 in data set [4] is 6.80. Besides, the solubility thermodynamic in data set [1] came to 16.3 µM (≈ 5.73 µg/mL).
With `COc1ccc2/c(=N/O)cc(-c3cc4ccccc4cn3)oc2c1`, in data set [4], the pEC50 was 5.94.
In the case of `O/N=c1\cc(-c2cn3cccc3cn2)oc2ccccc12`, the pEC50 in data set [4] was 6.55.
For the molecule `O/N=c1\cc(-c2cc3cnccc3cn2)oc2ccccc12`, the pEC50 in data set [4] was 5.90.
